In assay [1] the target is Histamine H2 receptor (Cavia porcellus, UniProt P47747). As to the kind of experiment: Agonist activity at guinea pig histamine H2 receptor stably transfected in HEK293T cells co-expressing NlucN-mGs/gpH2R-NlucC by mini-G protein recruitment assay. The assay is classed as functional, cell-based.
Assay [2] addresses T1, Muscarinic acetylcholine receptor M2 (Homo sapiens, UniProt P08172).
T1 sequence (P08172 whole entry): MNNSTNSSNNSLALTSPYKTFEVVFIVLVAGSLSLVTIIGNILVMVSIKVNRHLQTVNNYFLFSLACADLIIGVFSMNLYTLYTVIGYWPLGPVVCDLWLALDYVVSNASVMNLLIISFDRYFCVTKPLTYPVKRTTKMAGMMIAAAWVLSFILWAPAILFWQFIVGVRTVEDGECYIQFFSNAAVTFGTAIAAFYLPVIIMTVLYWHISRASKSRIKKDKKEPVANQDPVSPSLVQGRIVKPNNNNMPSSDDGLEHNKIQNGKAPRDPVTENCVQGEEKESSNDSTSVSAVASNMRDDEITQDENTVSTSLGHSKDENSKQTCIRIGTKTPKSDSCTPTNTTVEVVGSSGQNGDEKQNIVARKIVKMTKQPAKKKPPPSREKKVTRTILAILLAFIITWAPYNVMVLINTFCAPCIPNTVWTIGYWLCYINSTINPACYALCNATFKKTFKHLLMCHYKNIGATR
Put plainly: Displacement of [3H]N-methylscopolamine from human muscarinic acetylcholine M2 receptor stably expressed in CHO cells by radioligand competition binding based analysis. The assay is classed as cell-based. The gist of the method:
(§1)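 Whole CHO cells stably expressing hM1–hM5, competed against [3H]N-methylscopolamine. Kd/applied concentrations in nM: M1 0.17/0.2, M2 0.10/0.2, M3 0.12/0.2, M4 0.052/0.1, M5 0.20/0.3.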
(In general: Displacement assays read how much labelled ligand stays bound in the presence of the test substance.)

Assay [3] addresses D(1A) dopamine receptor (Homo sapiens, UniProt P21728). As to the kind of experiment: Displacement of [3H]SCH23390 from human D1 receptor stably expressed in HEK293T cells co-expressing luciferase and CEK incubated for 60 mins by scintillation counting analysis. The assay is classed as cell-based.
Assay [4] addresses Muscarinic acetylcholine receptor M3 (Homo sapiens, UniProt P20309). As to the kind of experiment: Displacement of [3H]N-methylscopolamine from human muscarinic acetylcholine M3 receptor stably expressed in CHO cells by radioligand competition binding based analysis. The assay is classed as cell-based. The gist of the method:
as §1

The target in assay [5] is T2, Muscarinic acetylcholine receptor M5 (Homo sapiens, UniProt P08912).
T2 sequence (P08912 whole entry): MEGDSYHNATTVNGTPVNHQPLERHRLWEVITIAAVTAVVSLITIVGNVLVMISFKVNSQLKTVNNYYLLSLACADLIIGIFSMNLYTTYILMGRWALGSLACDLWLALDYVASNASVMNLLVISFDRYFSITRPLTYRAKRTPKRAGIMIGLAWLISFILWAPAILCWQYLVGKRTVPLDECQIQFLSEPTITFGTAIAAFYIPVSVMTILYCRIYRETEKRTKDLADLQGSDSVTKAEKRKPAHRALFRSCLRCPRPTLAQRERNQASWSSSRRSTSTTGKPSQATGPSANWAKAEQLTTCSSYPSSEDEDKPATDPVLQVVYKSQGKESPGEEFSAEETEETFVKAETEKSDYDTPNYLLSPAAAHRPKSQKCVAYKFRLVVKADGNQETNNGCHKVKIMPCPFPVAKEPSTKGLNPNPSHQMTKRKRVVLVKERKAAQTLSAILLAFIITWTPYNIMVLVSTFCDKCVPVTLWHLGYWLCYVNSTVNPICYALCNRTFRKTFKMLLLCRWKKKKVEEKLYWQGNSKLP
Put plainly: Displacement of [3H]N-methylscopolamine from human muscarinic acetylcholine M5 receptor stably expressed in CHO cells by radioligand competition binding based analysis. The assay is classed as cell-based. In a few lines:
as §1

Assay [6] concerns the target T3, 5-hydroxytryptamine receptor 1A (Homo sapiens, UniProt P08908).
T3 sequence (P08908 whole entry): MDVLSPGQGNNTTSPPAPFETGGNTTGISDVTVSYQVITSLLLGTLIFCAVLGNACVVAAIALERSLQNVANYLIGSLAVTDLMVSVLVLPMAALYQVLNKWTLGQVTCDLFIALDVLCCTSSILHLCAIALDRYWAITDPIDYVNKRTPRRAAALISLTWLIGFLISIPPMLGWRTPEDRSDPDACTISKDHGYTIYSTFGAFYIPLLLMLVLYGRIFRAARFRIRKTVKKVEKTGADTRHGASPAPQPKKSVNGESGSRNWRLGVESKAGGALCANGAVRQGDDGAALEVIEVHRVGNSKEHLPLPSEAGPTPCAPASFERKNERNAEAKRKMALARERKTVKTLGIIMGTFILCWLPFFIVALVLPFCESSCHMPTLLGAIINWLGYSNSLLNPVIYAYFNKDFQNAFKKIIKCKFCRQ
As to the kind of experiment: Displacement of […] from human 5HT1A stably expressed in HEK293T cell membrane incubated for 2 hrs by scintillation counting analysis. The assay is classed as cell membranes.

Assay [7] addresses T4, D(2) dopamine receptor (Homo sapiens, UniProt P14416). The assay is classed as functional, cell-based, HEK293T.
In assay [8] the target is Mu-type opioid receptor (Homo sapiens, UniProt P35372). Put plainly: Displacement of [3H]diprenorphine from human mu-opioid receptor […] in HEK293T cell membrane incubated for 2 hrs by scintillation counting analysis. The assay is classed as cell membranes. In a few lines: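 Transiently transfected HEK293T membranes in 50 mM Tris, pH 7.4. α2A: 10 μg/well, 0.5 nM [3H]RX821002, nonspecific with 10 μM RX821002. μOR: 6 μg/well, 0.3 nM [3H]diprenorphine, nonspecific with 10 μM naloxone. Ki from IC50 by Cheng–Prusoff.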

For assay [9], the target named is T4, D(2) dopamine receptor. As to the kind of experiment: Displacement of [3H]N-methylspiperone from human D2 long receptor stably expressed in HEK293T cells co-expressing luciferase and CEK incubated for 140 mins by radioligand competition binding based assay. The assay is classed as cell-based.
The target of assay [10] is D(1B) dopamine receptor (Homo sapiens, UniProt P21918). As to the kind of experiment: Displacement of [3H]SCH23390 from human D5 receptor stably expressed in HEK293T cells co-expressing luciferase and CEK incubated for 60 mins by scintillation counting analysis. The assay is classed as cell-based.
Assay [11] addresses Beta-1 adrenergic receptor (Homo sapiens, UniProt P08588). Put plainly: Displacement of [3H]CGP12177 from human beta-1 adrenergic receptor […] in HEK293T cell membrane incubated for 2 hrs by scintillation counting analysis. The assay is classed as cell membranes. The gist of the method: (§2)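 Membranes of transiently transfected HEK293T cells in 25 mM HEPES, 5 mM MgCl2, 1 mM EDTA, 0.01% BSA, pH 7.4. β1 at 2 μg/well, β2 at 4 μg/well, with 0.2 nM [3H]CGP12177. Nonspecific binding with 10 μM CGP12177. IC50 converted to Ki by Cheng–Prusoff.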

The target in assay [12] is Beta-2 adrenergic receptor (Homo sapiens, UniProt P07550). As to the kind of experiment: Displacement of [3H]CGP12177 from human beta-2 adrenergic receptor […] in HEK293T cell membrane incubated for 2 hrs by scintillation counting analysis. The assay is classed as cell membranes. In a few lines: as §2
Chain of Beta-2 adrenergic receptor (P07550 whole entry): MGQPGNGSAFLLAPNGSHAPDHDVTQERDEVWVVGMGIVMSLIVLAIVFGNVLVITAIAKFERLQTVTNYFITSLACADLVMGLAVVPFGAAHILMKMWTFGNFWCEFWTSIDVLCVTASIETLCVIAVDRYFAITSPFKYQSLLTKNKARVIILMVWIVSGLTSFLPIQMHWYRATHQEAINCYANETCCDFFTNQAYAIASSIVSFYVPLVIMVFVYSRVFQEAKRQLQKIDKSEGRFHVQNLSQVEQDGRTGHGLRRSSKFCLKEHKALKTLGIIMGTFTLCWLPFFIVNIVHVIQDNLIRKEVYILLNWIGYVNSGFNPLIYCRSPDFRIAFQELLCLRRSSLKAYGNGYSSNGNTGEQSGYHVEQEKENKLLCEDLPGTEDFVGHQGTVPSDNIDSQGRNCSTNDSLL

Chain of Mu-type opioid receptor (P35372 whole entry): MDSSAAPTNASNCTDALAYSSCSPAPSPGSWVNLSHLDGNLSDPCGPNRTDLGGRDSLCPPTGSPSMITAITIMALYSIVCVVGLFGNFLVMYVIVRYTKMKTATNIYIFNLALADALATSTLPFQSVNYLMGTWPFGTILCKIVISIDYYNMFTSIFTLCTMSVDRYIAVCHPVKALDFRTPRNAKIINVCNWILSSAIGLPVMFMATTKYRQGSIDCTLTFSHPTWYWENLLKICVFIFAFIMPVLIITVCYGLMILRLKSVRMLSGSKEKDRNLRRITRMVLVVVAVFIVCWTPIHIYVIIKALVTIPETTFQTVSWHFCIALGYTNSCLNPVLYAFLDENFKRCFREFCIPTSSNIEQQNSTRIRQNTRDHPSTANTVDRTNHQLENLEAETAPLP
Chain of Muscarinic acetylcholine receptor M3 (P20309 whole entry): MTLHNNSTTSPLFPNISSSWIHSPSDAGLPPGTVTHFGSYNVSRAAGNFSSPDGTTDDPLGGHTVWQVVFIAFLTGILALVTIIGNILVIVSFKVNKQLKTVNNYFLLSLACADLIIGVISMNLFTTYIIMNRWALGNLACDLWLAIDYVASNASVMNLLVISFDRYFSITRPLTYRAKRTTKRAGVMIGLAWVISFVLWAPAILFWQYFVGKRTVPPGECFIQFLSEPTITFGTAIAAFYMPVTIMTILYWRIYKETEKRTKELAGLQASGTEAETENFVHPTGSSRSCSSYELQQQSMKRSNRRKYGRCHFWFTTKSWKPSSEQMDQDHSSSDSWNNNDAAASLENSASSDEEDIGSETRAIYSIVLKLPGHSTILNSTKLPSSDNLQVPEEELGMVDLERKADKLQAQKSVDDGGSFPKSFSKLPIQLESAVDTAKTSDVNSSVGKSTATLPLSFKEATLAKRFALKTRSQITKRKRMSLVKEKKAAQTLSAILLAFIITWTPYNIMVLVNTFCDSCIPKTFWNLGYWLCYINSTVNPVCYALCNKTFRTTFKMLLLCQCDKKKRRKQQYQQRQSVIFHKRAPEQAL
Chain of Histamine H2 receptor (P47747 whole entry): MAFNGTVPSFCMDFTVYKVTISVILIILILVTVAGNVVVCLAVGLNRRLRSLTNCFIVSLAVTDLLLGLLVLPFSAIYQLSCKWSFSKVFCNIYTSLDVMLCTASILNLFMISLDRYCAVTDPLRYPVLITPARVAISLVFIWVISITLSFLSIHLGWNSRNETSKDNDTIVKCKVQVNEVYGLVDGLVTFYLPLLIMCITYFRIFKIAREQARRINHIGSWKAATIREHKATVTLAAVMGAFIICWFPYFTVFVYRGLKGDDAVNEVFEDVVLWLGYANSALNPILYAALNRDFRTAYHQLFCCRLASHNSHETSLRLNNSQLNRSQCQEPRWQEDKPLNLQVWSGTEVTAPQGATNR
T4 sequence (P14416 whole entry): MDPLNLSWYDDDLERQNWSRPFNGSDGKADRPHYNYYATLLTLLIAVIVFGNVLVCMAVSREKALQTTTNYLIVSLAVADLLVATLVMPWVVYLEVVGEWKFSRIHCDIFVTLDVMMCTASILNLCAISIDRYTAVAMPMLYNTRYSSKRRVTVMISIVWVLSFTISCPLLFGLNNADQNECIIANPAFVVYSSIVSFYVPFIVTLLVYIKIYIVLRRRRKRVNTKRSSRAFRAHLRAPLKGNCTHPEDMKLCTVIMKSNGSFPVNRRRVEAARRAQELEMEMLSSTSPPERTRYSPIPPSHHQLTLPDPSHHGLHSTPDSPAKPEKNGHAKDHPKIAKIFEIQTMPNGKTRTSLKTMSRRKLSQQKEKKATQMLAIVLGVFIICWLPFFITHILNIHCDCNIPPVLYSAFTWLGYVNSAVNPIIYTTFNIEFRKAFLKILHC
Chain of D(1B) dopamine receptor (P21918 whole entry): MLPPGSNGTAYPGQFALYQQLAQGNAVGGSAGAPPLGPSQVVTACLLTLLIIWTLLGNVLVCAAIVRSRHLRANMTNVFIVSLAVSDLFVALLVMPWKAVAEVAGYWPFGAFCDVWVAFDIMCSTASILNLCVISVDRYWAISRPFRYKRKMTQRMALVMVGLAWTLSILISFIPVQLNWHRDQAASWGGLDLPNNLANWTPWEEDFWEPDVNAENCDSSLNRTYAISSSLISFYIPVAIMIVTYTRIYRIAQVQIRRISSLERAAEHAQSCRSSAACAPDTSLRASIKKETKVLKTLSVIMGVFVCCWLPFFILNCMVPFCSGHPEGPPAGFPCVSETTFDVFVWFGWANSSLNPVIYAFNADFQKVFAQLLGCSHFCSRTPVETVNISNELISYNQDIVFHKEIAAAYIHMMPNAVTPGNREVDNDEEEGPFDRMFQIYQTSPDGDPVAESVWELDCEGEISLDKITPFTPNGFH
Chain of Beta-1 adrenergic receptor (P08588 whole entry): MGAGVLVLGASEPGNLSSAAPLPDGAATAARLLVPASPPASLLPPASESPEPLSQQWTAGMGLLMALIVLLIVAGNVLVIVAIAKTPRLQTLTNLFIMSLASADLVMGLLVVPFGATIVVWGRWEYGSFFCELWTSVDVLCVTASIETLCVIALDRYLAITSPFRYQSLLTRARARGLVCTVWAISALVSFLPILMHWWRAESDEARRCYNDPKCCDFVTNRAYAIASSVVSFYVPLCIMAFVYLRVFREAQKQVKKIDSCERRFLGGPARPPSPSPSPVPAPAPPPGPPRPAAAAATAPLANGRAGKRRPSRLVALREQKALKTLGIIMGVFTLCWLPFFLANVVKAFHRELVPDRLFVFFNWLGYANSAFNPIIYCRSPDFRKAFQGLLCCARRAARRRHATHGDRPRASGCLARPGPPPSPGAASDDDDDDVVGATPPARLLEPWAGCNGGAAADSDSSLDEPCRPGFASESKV
Chain of D(1A) dopamine receptor (P21728 whole entry): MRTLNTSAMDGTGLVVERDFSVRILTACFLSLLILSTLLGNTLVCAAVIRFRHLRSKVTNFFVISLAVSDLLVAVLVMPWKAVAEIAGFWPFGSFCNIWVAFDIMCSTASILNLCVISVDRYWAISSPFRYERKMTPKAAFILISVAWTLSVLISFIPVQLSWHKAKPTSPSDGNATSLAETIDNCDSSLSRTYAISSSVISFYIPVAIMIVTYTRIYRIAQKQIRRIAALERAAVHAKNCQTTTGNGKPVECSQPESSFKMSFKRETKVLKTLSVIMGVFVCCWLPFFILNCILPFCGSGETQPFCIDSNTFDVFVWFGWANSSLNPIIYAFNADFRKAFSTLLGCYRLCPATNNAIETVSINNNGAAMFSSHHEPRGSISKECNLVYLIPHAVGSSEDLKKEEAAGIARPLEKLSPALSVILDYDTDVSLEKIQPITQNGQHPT

As usually defined, the EC50 is the concentration giving half of the maximal effect. Usually Kd stands for the free concentration of one partner at which half of the binding sites on the other are occupied at equilibrium, for simple one-to-one binding. High values mean lower affinity, low ones higher affinity. Broadly, the Ki is a measure of affinity in units of concentration, obtained from inhibition or displacement. What is called pKi is −log10 of the Ki, conventionally taken in molar units. Higher therefore signals a small Ki. In the case of `C[C@@H](NC(=O)/N=C(\N)NCCCc1ncn[nH]1)c1ccccc1`, the EC50 in assay [1] was 16.2 nM; in [7], above 10000 nM. The Kd in [2] is 0.1 nM; in [3], 0.23 nM; in [4], 0.12 nM; in assay [5], 0.2 nM; in assay [6], 0.08 nM; in assay [8], 0.09 nM. The Kd in assay [10] worked out at 0.24 nM; in assay [11], 0.075 nM; in assay [12] it was 0.07 nM. The Ki was above 10000 nM in [2], 2190 nM in assay [3] and above 10000 nM in [9]. Further, the pKi was below 5 in [4]; below 5 in assay [5]; 4.29 in assay [6]; 4.76 in assay [8]; 4.62 in [10]; 4.31 in assay [11]. The same molecule yielded a pKi in [12] of 4.45.
As to `CCCCCNC(=O)/N=C(\N)NCCCc1nnc(N)s1.O=C(O)C(F)(F)F.O=C(O)C(F)(F)F`, the EC50 in [1] is 4.37 nM; in assay [7], above 10000 nM. In addition, the Kd in [2] was 0.1 nM; in assay [3], 0.23 nM; in [4], 0.12 nM; in assay [5], 0.2 nM; in assay [6], 0.08 nM; in [8] it was 0.09 nM. In addition, the values for the Kd in [10], in assay [11] and in assay [12] were 0.24 nM, 0.075 nM and 0.07 nM, respectively. For the same molecule, the Ki was 2450 nM in [3] and 9550 nM in assay [9]. Moreover, the pKi was below 5 in [4]; above 5 in assay [5]; 4.49 in assay [6]; 5.47 in assay [8]; 4.46 in assay [10]; below 4 in assay [11]. The same molecule gave a pKi in assay [12] of 4.2.
For `N/C(=N\C(=O)NCc1ccccc1)NCCCc1nnc(N)s1`, the values for the EC50 in [1] and in assay [7] were 2.19 nM and above 10000 nM, respectively. In addition, the Kd in assay [2] was 0.1 nM; in assay [3], 0.23 nM; in assay [4], 0.12 nM; in [5], 0.2 nM; in assay [6], 0.08 nM; in assay [8] it was 0.09 nM. Moreover, the Kd was found to be 0.24 nM in assay [10], 0.075 nM in assay [11] and 0.07 nM in assay [12]. For the same molecule, the Ki in assay [3] was 1380 nM; in assay [9] it was 6310 nM. In addition, the pKi in assay [4] was below 5; in assay [5] it was above 5; in assay [6] it was 4.56; in assay [8], 5.4; in [10], 4.95; in assay [11], below 4. The same molecule showed a pKi in assay [12] of 4.4.
In the case of `CCCCCNC(=O)/N=C(\N)NCCCc1sc(N)nc1C`, the dissociation constant (Kd) in assay [2] was determined as 0.1 nM; in [3], 0.23 nM; in assay [4], 0.12 nM; in assay [5] it was 0.2 nM; in assay [6], 0.08 nM; in [8], 0.09 nM. Moreover, the Kd in assay [10] is 0.24 nM; in assay [11], 0.075 nM; in [12] it was 0.07 nM. Besides, the figures for the inhibition constant (Ki) in [2] and in assay [3] were above 10000 nM and 257 nM, respectively. The pKi in [4] is below 5; in [5] it was above 5; in [6], 5.18; in assay [8], 5.99; in assay [10] it was 5.4; in [11], 4.66. In [12], this molecule came in with a pKi of 4.93.
